Measured values reported in ChEMBL document CHEMBL2331484, “Synthesis and biological evaluation of scopoletin derivatives” (Bioorg Med Chem, 2013).
pIC50: −log10 of the molar value. Calls of active or inactive are those of the source. The rule behind the calls is not given here.

organism: Gallus gallus; assay: Antiangiogenic activity in chicken embryo chorioallantoic membrane model assessed as inhibition of new blood vessel formation at 10 nmol/egg after 48 hrs by microscopy; type: functional, tissue-based; conditions: not given
Outline: (§1)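 Fertilized chicken eggs incubated seven days at 37.5 °C, ~55% humidity, and the air sac membrane was detached. Sterile 5 × 5 mm filter paper soaked with DMSO or compound (5 and 10 nmol/egg) was air-dried and placed on the CAM. Eggs were sealed and reincubated. Fat emulsion (20%) was injected into the CAM and vessels photographed. Three independent experiments.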

Which inhibition does the source give for COc1cc2ccc(=O)oc2cc1OCC(=O)c1ccc(Br)cc1 here?
The inhibition was “Active”.

tested on: HUVEC; assay: Antiproliferative activity against HUVEC assessed as growth inhibition rate after 24 hrs by MTT assay; type: functional, cell-based; conditions: Homo sapiens
Outline: (§2)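 HUVECs (passages 3–5, primary cord isolates) seeded at 1 × 10⁴ cells/well. Medium replaced with M199 containing 1% FBS plus compound. Viability read by MTT after 24 h. Percent inhibition was calculated from A570 minus A630 of treated versus control wells, and IC50 determined. Triplicate experiments, means ± SEM.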

With COc1cc2ccc(=O)oc2cc1OCC(=O)c1ccc(Br)cc1 as the compound, how does the pIC50 read?
The pIC50 was 4.77.

tested on: HUVEC; assay: Antiangiogenic activity against HUVEC assessed as inhibition of VEGF-induced cell migration at 25 umol/L after 20 hrs by Boyden chamber assay; type: functional, cell-based; conditions: Homo sapiens
Outline: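 Boyden chamber, 8.0 µm membrane. HUVECs at 80% confluence serum-starved 12 h in basal medium and suspended at 1 × 10⁶ cells/mL. Pre-treated 30 min at room temperature with DMSO or compound (final 25 µmol/L). After 20 h cells fixed, stained, and counted in five random fields. Triplicate experiments.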

For COc1cc2ccc(=O)oc2cc1OCC(=O)c1ccc(Br)cc1, which inhibition is on record?
Its inhibition is “Active”.

tested on: HepG2; assay: Cytotoxicity against human HepG2 cells after 24 hrs by MTT assay; type: functional, cell-based; conditions: HepG2, 24 h

With COc1cc2ccc(=O)oc2cc1OCC(=O)c1ccc(Br)cc1 as the compound, how does the pIC50 read?
Its pIC50 is 4.04.

organism: Gallus gallus; assay: Antiangiogenic activity in chicken embryo chorioallantoic membrane model assessed as inhibition of new blood vessel formation at 5 nmol/egg after 48 hrs by microscopy; type: functional, tissue-based; conditions: not given; outline: as §1

With COc1cc2ccc(=O)oc2cc1OCC(=O)c1ccc(Br)cc1 as the compound, how does the inhibition read?
Its inhibition is “Active”.

tested on: HCT-116; assay: Cytotoxicity against human HCT116 cells after 24 hrs by MTT assay; type: functional, cell-based; conditions: HCT-116, 24 h

With COc1cc2ccc(=O)oc2cc1OCC(=O)c1ccc(Br)cc1 as the compound, how does the pIC50 read?
The pIC50 was under 4.00.

tested on: HUVEC; assay: Effect on total p38 MAPK level in VEGF-stimulated HUVEC pretreated at 10 to 50 umol/L for 30 mins before VEGF addition by Western blot analysis; type: functional, cell-based; conditions: Homo sapiens

With COc1cc2ccc(=O)oc2cc1OCC(=O)c1ccc(Br)cc1 as the compound, how does the Activity read?
Its Activity is “inactive”.

tested on: HUVEC; assay: Antiproliferative activity against HUVEC assessed as growth inhibition rate at 10 uM after 24 hrs by MTT assay; type: functional; conditions: Homo sapiens, read-out: GI; outline: as §2

With COc1cc2ccc(=O)oc2cc1OCC(=O)c1ccc(Br)cc1 as the compound, how does the inhibition of growth at 10 µM read?
Its inhibition of growth at 10 µM is 13.2%.

tested on: MKN-45; assay: Cytotoxicity against human MKN45 cells after 24 hrs by MTT assay; type: functional, cell-based; conditions: MKN-45, 24 h

With COc1cc2ccc(=O)oc2cc1OCC(=O)c1ccc(Br)cc1 as the compound, how does the pIC50 read?
Its pIC50 is under 4.00.

tested on: MDA-MB-231; assay: Cytotoxicity against human MDA-MB-231 cells after 24 hrs by MTT assay; type: functional, cell-based; conditions: MDA-MB-231, 24 h

With COc1cc2ccc(=O)oc2cc1OCC(=O)c1ccc(Br)cc1 as the compound, how does the pIC50 read?
Its pIC50 is 4.33.

tested on: K562; assay: Cytotoxicity against human K562 cells after 24 hrs by MTT assay; type: functional, cell-based; conditions: K562, 24 h

With COc1cc2ccc(=O)oc2cc1OCC(=O)c1ccc(Br)cc1 as the compound, how does the pIC50 read?
Its pIC50 is 4.15.

tested on: HUVEC; assay: Antiangiogenic activity against HUVEC assessed as inhibition of VEGF-induced branching and network formation at 25 umol/L after 5 hrs by microscopy; type: functional, cell-based; conditions: Homo sapiens
Outline: (§3)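 Matrigel-coated wells gelled 37 °C 30 min. DMSO or compound (final 25 µmol/L) added for 30 min before plating. After 5 h, enclosed complete tubes counted in five random fields by microscopy. Triplicate experiments, means ± SEM.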

With COc1cc2ccc(=O)oc2cc1OCC(=O)c1ccc(Br)cc1 as the compound, how does the inhibition read?
The inhibition was “Active”.

tested on: PANC-1; assay: Inhibition of MMP-2 protein expression in human PANC1 cells at 10 to 50 umol/L after 24 hrs by SDS-PAGE analysis; type: functional, cell-based; conditions: not given
Outline: (§4)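 Gelatin zymography of culture medium from equal numbers of PANC-1 cells exposed to compound for 24 h. Samples run non-reduced and unboiled on 10% polyacrylamide with 1 mg/mL gelatin. Gel washed in 2.5% Triton X-100 buffer, digested 14 h at 37 °C in Tris–HCl/CaCl2/ZnCl2 buffer pH 7.6, then Coomassie-stained. Clear bands imaged.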

With COc1cc2ccc(=O)oc2cc1OCC(=O)c1ccc(Br)cc1 as the compound, how does the inhibition read?
Its inhibition is “Active”.

tested on: not listed separately; assay: Inhibition of VEGF receptor signaling in HUVEC assessed a inhibition of VEGF-induced ERK1/2 phosphorylation pretreated at 10 to 50 umol/L for 30 mins before VEGF addition by Western blot analysis; type: cell-based; conditions: Homo sapiens

Which inhibition does the source give for COc1cc2ccc(=O)oc2cc1OCC(=O)c1ccc(Br)cc1 here?
Its inhibition is “Active”.

tested on: not listed separately; assay: Inhibition of VEGF receptor signaling in HUVEC assessed a inhibition of VEGF-induced Akt phosphorylation pretreated at 10 to 50 umol/L for 30 mins before VEGF addition by Western blot analysis; type: cell-based; conditions: Homo sapiens

For COc1cc2ccc(=O)oc2cc1OCC(=O)c1ccc(Br)cc1, which inhibition is on record?
Its inhibition is “Active”.

tested on: A-431; assay: Cytotoxicity against human A431 cells after 24 hrs by MTT assay; type: functional, cell-based; conditions: A-431, 24 h

With COc1cc2ccc(=O)oc2cc1OCC(=O)c1ccc(Br)cc1 as the compound, how does the pIC50 read?
The pIC50 was under 4.00.

tested on: HUVEC; assay: Effect on total ERK1/2 level in VEGF-stimulated HUVEC pretreated at 10 to 50 umol/L for 30 mins before VEGF addition by Western blot analysis; type: functional, cell-based; conditions: Homo sapiens

For COc1cc2ccc(=O)oc2cc1OCC(=O)c1ccc(Br)cc1, which Activity is on record?
Its Activity is “inactive”.

tested on: PBMC; assay: Cytotoxicity against human PBMC after 24 hrs by MTT assay; type: cell-based; conditions: not given

With COc1cc2ccc(=O)oc2cc1OCC(=O)c1ccc(Br)cc1 as the compound, how does the pIC50 read?
The pIC50 was under 4.00.

target: MAP kinase p38 (Homo sapiens) (UniProt O15264+Q15759+Q16539+P53778); assay: Inhibition of VEGF receptor signaling in VEGF-stimulated HUVEC assessed a effect on p38 MAPK phosphorylation pretreated at 10 to 50 umol/L for 30 mins before VEGF addition by Western blot analysis; type: protein assay; conditions: not given

For COc1cc2ccc(=O)oc2cc1OCC(=O)c1ccc(Br)cc1, which inhibition is on record?
Its inhibition is “inactive”.

tested on: PANC-1; assay: Cytotoxicity against human PANC1 cells after 24 hrs by MTT assay; type: functional, cell-based; conditions: PANC-1, 24 h

With COc1cc2ccc(=O)oc2cc1OCC(=O)c1ccc(Br)cc1 as the compound, how does the pIC50 read?
The pIC50 was 4.20.

tested on: HUVEC; assay: Effect on total src level in VEGF-stimulated HUVEC pretreated at 10 to 50 umol/L for 30 mins before VEGF addition by Western blot analysis; type: functional, cell-based; conditions: Homo sapiens

Which Activity does the source give for COc1cc2ccc(=O)oc2cc1OCC(=O)c1ccc(Br)cc1 here?
The Activity was “inactive”.

tested on: not listed separately; assay: Inhibition of VEGF receptor signaling in VEGF-stimulated HUVEC assessed a effect on src phosphorylation pretreated at 10 to 50 umol/L for 30 mins before VEGF addition by Western blot analysis; type: cell-based; conditions: Homo sapiens

Which inhibition does the source give for COc1cc2ccc(=O)oc2cc1OCC(=O)c1ccc(Br)cc1 here?
The inhibition was “inactive”.

tested on: HUVEC; assay: Effect on total akt level in VEGF-stimulated HUVEC pretreated at 10 to 50 umol/L for 30 mins before VEGF addition by Western blot analysis; type: functional, cell-based; conditions: Homo sapiens

For COc1cc2ccc(=O)oc2cc1OCC(=O)c1ccc(Br)cc1, which Activity is on record?
Its Activity is “inactive”.

tested on: HUVEC; assay: Antiangiogenic activity against HUVEC assessed as inhibition of VEGF-induced tube formation at 25 umol/L after 5 hrs by microscopy; type: functional, cell-based; conditions: Homo sapiens; outline: as §3

Which inhibition does the source give for COc1cc2ccc(=O)oc2cc1OCC(=O)c1ccc(Br)cc1 here?
Its inhibition is “Active”.

tested on: HuT78; assay: Cytotoxicity against human HUT78 cells after 24 hrs by MTT assay; type: functional, cell-based; conditions: HuT78, 24 h

With COc1cc2ccc(=O)oc2cc1OCC(=O)c1ccc(Br)cc1 as the compound, how does the pIC50 read?
Its pIC50 is 4.03.

tested on: BXPC-3; assay: Cytotoxicity against human BxPC3 cells after 24 hrs by MTT assay; type: functional, cell-based; conditions: BXPC-3, 24 h

With COc1cc2ccc(=O)oc2cc1OCC(=O)c1ccc(Br)cc1 as the compound, how does the pIC50 read?
Its pIC50 is under 4.00.

tested on: PANC-1; assay: Inhibition of MMP-9 protein expression in human PANC1 cells at 10 to 50 umol/L after 24 hrs by SDS-PAGE analysis; type: functional, cell-based; conditions: not given; outline: as §4

For COc1cc2ccc(=O)oc2cc1OCC(=O)c1ccc(Br)cc1, which inhibition is on record?
The inhibition was “Active”.

tested on: HL-60; assay: Cytotoxicity against human HL60 cells after 24 hrs by MTT assay; type: functional, cell-based; conditions: HL-60, 24 h

With COc1cc2ccc(=O)oc2cc1OCC(=O)c1ccc(Br)cc1 as the compound, how does the pIC50 read?
Its pIC50 is 4.04.

tested on: HUVEC; assay: Antiangiogenic activity against HUVEC assessed as inhibition of VEGF-induced migration at 25 umol/L after 20 hrs by microscopy; conditions: Homo sapiens

For COc1cc2ccc(=O)oc2cc1OCC(=O)c1ccc(Br)cc1, which inhibition is on record?
The inhibition was “Active”.

tested on: A549; assay: Cytotoxicity against human A549 cells after 24 hrs by MTT assay; type: functional, cell-based; conditions: A549, 24 h

With COc1cc2ccc(=O)oc2cc1OCC(=O)c1ccc(Br)cc1 as the compound, how does the pIC50 read?
The pIC50 was under 4.00.

tested on: not listed separately; assay: Cytotoxicity against human SHG44 cells after 24 hrs by MTT assay; type: functional, cell-based; conditions: SHG-44, 24 h

With COc1cc2ccc(=O)oc2cc1OCC(=O)c1ccc(Br)cc1 as the compound, how does the pIC50 read?
The pIC50 was under 4.00.

tested on: HUVEC; assay: Antiproliferative activity against HUVEC assessed as growth inhibition rate at 100 uM after 24 hrs by MTT assay; type: functional; conditions: Homo sapiens, read-out: GI; outline: as §2

Which inhibition of growth at 100 µM does the source give for COc1cc2ccc(=O)oc2cc1OCC(=O)c1ccc(Br)cc1 here?
Its inhibition of growth at 100 µM is 97.5%.

tested on: MDA-MB-435; assay: Cytotoxicity against human MDA-MB-435 cells after 24 hrs by MTT assay; type: functional, cell-based; conditions: MDA-MB-435, 24 h

With COc1cc2ccc(=O)oc2cc1OCC(=O)c1ccc(Br)cc1 as the compound, how does the pIC50 read?
Its pIC50 is under 4.00.
